A selection: hits, their analogues and other compounds. The true share with any hit is near 1.5%.
TbMetRS inhib – Trypanosoma brucei MetRS inhibition | purified T. brucei MetRS, ATP depletion, Kinase-Glo luminescence | inhibition, % at 11.9 µM | actives 0.4% (n = 360,000) | AID 624268;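 active means inhibition above a per-plate cutoff of the control wells' mean inhibition plus 3 SD, cut at about 5.5% in these data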
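Measured by: Kinase-Glo luciferase luminescence reporting remaining unconsumed ATP. Material: purified T. brucei MetRS enzyme. Doses: 11.9 µM compound single dose, 0.9% DMSO. Medium: HEPES buffer containing pyrophosphatase, BSA, spermine, DTT. Times: 15 min preincubation, 2 h reaction, all 25 °C. Reagent: methionine, ATP and bulk E. coli tRNA.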
proCasp7 act – counter-screen: procaspase-7 (human) activation | P55210 | recombinant procaspase-7, Ac-DEVD-pNA absorbance 405 nm; D23A/D198A/D206A triple mutant, cannot self-cleave; scale: DMSO 0, 5 µM enzyme 100 | activation, % at 8.5 µM | actives 0.093% (n = 330,000) | AID 463210;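 active means percent activation above the screen-wide mean plus 3 SD, cut at about 25% in these data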
Target sequence (P55210 whole entry D23A/D198A/D206A): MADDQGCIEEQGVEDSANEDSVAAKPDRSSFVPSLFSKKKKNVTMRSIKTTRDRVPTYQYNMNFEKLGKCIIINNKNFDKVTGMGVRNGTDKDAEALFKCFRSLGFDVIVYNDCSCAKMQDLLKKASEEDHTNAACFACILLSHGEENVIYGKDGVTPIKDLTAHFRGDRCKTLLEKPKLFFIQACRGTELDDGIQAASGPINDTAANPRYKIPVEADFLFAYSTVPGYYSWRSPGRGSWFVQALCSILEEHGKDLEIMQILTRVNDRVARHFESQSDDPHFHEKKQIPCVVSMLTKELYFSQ
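Assay system: Uncleavable procaspase-7 mutant enzyme / Input: 2 µM procaspase-7 mutant as dispensed / Dosing: single nominal 8.5 µM compound dose, 0.8% DMSO final / Timing: 1 h enzyme–compound preincubation and 2 h substrate reaction, both 25 °C / Detection: p-Nitroaniline absorbance at 405 nm, read at 0 and 120 min / Replication: singlicate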
MsrA inh – bovine MsrA inhibition | purified bovine MsrA, absorbance read-out | inhibition, % at 15.5 µM | actives 0.75% (n = 360,000) | AID 651718; in the data active means inhibition above about 4.5%
MsrA act – activators of bovine methionine sulfoxide reductase A | purified bovine MsrA, absorbance read-out | activation, % at 10.6 µM | actives 0.3% (n = 360,000) | AID 602163; in the data active means activation above about 7.5%
procasp3 activ – procaspase-3 (human) activation; P42574; recombinant procaspase-3 D3A, Ac-DEVD-pNA absorbance 405 nm; activation, % at 8.5 µM; actives 0.11% (n = 330,000);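 active means activation above the mean of all tested compounds plus 3 SD, cut at about 21% in these data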
Target sequence (P42574 whole entry D9A/D28A/D175A): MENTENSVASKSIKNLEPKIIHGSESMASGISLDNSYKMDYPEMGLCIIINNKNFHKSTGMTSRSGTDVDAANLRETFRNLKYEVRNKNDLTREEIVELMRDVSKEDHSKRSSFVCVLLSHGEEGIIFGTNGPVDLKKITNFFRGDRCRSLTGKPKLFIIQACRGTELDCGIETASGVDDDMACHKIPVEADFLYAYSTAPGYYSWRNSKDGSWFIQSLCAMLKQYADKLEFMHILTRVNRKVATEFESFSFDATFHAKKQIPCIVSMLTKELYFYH
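Test system: Procaspase-3 D3A mutant; medium: Zinc-free HEPES/NaCl buffer with 0.01% Triton X-100 at pH 7.4; reagent: DEVD-pNA substrate; doses: one concentration, 8.5 µM nominal, 0.8% DMSO; times: 1 h preincubation plus 2 h reaction at 25 °C; signal: Epi-absorbance at 405 nm of released p-nitroaniline, 0 and 120 min; replicates: singlicate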
TbMetRS confirm – confirmation of Trypanosoma brucei MetRS inhibitors | shares compounds with TbMetRS inhib | inhibition, % at 11.9 µM | AID 624412 | T. brucei MetRS enzyme, luminescence (ATP depletion) | actives 93% (n = 1,400); in the data active means inhibition above about 7%
Jurkat cytotox – kills Jurkat cells in T. brucei MetRS counterscreen; shares compounds with TbMetRS inhib; Jurkat cells viability, ATP luminescence; inhibition, % at 8.3 µM; actives 12% (n = 1,400); in the data active means inhibition above about 15%
TbMetRS FP orth – T. brucei MetRS inhibition, orthogonal assay | AID 651607 | purified T. brucei MetRS, fluorescence polarization | shares compounds with TbMetRS inhib | actives 44% (n = 1,400) | inhibition, % at 11.9 µM; in the data active means inhibition above about 17%
A number is an active result; - = inactive; . = no result given.

SMILES	TbMetRS inhib	proCasp7 act	MsrA inh	MsrA act	procasp3 activ	TbMetRS confirm	Jurkat cytotox	TbMetRS FP orth
CCN(C(=O)CSc1nc2ccc(Cl)cc2[nH]1)C1CCS(=O)(=O)C1 (centres undefined)	5.7	-	-	-	-	23	-	-
Cc1cccc(CN2CCc3c([nH]c4ccccc34)C2)c1	5.8	-	-	-	-	15	-	-
Brc1ccc(-c2nc3ccccc3s2)s1	-	-	-	-	-	.	.	.
CCCCc1nnc(NC(=O)c2ccc(-n3cncn3)c([N+](=O)[O-])c2)s1	-	-	-	-	-	.	.	.
CC(C)(C)NC(=O)/C=C/c1cccs1	-	-	-	-	-	.	.	.
O=c1[nH]c(CN2CCN(c3ccccc3O)CC2)nc2ccccc12	-	-	-	-	-	.	.	.
O=C(Nc1cccc(-c2nc3ccccc3[nH]2)c1)c1ccco1	5.7	-	-	-	-	8.8	-	-
CCc1nn(CC(=O)NCCCN2CCOCC2)c(=O)c2cc3sccc3n12	-	-	-	-	-	.	.	.
Cc1ccc2nc(SCC(=O)NC3CCS(=O)(=O)C3)[nH]c2c1 (centres undefined)	9.7	-	-	-	-	37	-	-
CN(C)CC1CCCCC1OC(=O)/C=C/c1ccccc1 (centres undefined)	-	-	-	-	-	.	.	.
CC(C)NC(=O)C1(C)CCN1C(=O)c1ccccc1F (centres undefined)	-	.	-	-	.	.	.	.
CCOC(=O)CN1C(=O)[C@]2(OCCC=C[C@H]2C)c2cc(OC)ccc21	.	.	-	.	.	.	.	.
C=CCNc1ccc2c(c1)OC[C@H](CC(C)C)NS2(=O)=O	.	.	-	.	.	.	.	.
O=C1CC(N(CCc2ccccc2)C(=S)Nc2ccccc2)C(=O)N1c1ccccc1 (centres undefined)	31	-	-	-	-	38	-	23
O=C(Nc1ccc(F)cc1)c1ccc(-n2cncn2)c([N+](=O)[O-])c1	33.5	-	-	-	-	47.8	21.5	27.7
O=C(COC(=O)C1CCN(c2ccc(C(F)(F)F)cn2)CC1)Nc1cccc(F)c1	6.0	-	-	-	-	19	-	-
Cc1cccc(NC(=O)CSc2nnc(-c3ccco3)c(-c3ccco3)n2)c1C	-	-	.	-	-	.	.	.
C=C1CCC[C@]2(C)C[C@H]3OC(=O)C(CNC(C)CC)[C@H]3CC12 (some centres undefined)	-	-	-	-	-	.	.	.
COC(=O)C1=C(C)N(Cc2ccc(C(F)(F)F)cc2)C(=NCc2ccccc2C(F)(F)F)NC1c1ccc(F)cc1 (centres undefined)	.	.	-	.	.	.	.	.
COC(=O)[C@]12C[C@H](CC(=O)N3CCOCC3)C(=O)N(Cc3ccc4c(c3)OCO4)C1=C[C@H](COCc1ccccc1)O[C@@H]2C	.	.	-	.	.	.	.	.
O=C1CC(N(CCc2ccccc2)C(=S)Nc2ccccc2)C(=O)N1c1ccc(F)cc1 (centres undefined)	23	-	-	-	-	32	-	-
C[C@H](O)[C@@H]1CN2CCc3c([nH]c4ccccc34)[C@@H]2C[C@@H]1N(C)C(=O)Nc1cc(Cl)cc(Cl)c1	29	.	-	-	.	58	-	37
Nc1[nH]c(C(=O)c2ccc(Br)cc2)c(-c2ccccn2)c1C(=O)NCCc1c[nH]c2ccccc12	.	.	-	.	.	.	.	.
CCN(C(=O)CSc1nnc(Nc2ccccc2)s1)C1CCS(=O)(=O)C1 (centres undefined)	7.4	-	-	-	-	16	-	-
COC(=O)C1=C(C)N(CC(C)C)C(=S)NC1c1ccc(-c2ccccc2)cc1 (centres undefined)	.	.	-	.	.	.	.	.
SMILES	TbMetRS inhib	proCasp7 act	MsrA inh	MsrA act	procasp3 activ	TbMetRS confirm	Jurkat cytotox	TbMetRS FP orth
Clc1cccc(CNc2nc(-c3cccnc3)nc3ccccc23)c1	18.0	.	-	-	.	39.8	-	28.4
COC(=O)c1cc2c(c3c4cc(C)ccc4n(S(=O)(=O)c4ccc(C)cc4)c13)C(=O)N(Cc1ccc(N(C)C)cc1)C2	.	.	-	.	.	.	.	.
Cc1nc(Nc2ccccc2)[nH]c(=O)c1CCC(C)C	7.5	-	-	-	-	52	-	24
CCc1ccccc1NC(=O)CNC(=O)c1ccc(-n2cncn2)c([N+](=O)[O-])c1	17.8	-	-	-	-	46.9	-	22.7
Cc1ccc(NC(=O)CN2C(=O)NC(C)(C3CC3)C2=O)c(C)c1 (centres undefined)	-	-	-	-	-	.	.	.
O=C1c2c(-c3ccc(Br)cc3)noc2CCN1Cc1cn(-c2ccccc2)nn1	-	.	-	.	.	.	.	.
O=S(=O)(c1ccc(F)cc1)N1CCCc2nc(-c3ccc(Br)cc3)ccc21	.	.	-	.	.	.	.	.
COC(=O)c1ccc(/C=N/NC(=O)c2cccc(F)c2)cc1	-	-	.	-	-	.	.	.
CN1CCCN(C(=O)/C=C/c2ccc(Cl)cc2Cl)CC1	8.0	-	-	-	-	17	-	-
S=C(NCc1cccnc1)Nc1cc(Cl)cc(Cl)c1	24	-	-	-	-	52	-	30
C[C@H](CO)N1C[C@H](C)[C@H](CN(C)C(=O)Nc2ccc(F)cc2)Oc2ncc(Br)cc2C1=O	.	.	-	.	.	.	.	.
NC(=O)[C@@H]1CCCNc2c(I)cc([N+](=O)[O-])cc2C(=O)N[C@@H](CO)C(=O)N[C@@H](Cc2ccc(O)cc2)C(=O)N1	7.4	-	-	-	-	21	-	-
Cc1ccsc1C(=O)OCc1nc2ccsc2c(=O)[nH]1	-	-	-	-	-	.	.	.
COc1ccc(CNc2ncnc3c2[nH]c2cc(OC)c(OC)cc23)cc1	-	-	-	-	-	.	.	.
CN(CC(=O)Nc1ccc(Cl)cc1)C(=O)c1cccc(S(=O)(=O)N(C)C)c1	9.1	-	-	-	-	19	-	-
COc1ccc(CNC(=O)CSc2nc3ccc(C)cc3[nH]2)cc1	29	-	-	-	-	48	-	21
Brc1ccc2[nH]c3c(NCc4ccccn4)ncnc3c2c1	83	-	-	-	-	88	-	79
CN1CCCCC(NC(=O)c2ccc(C#N)cc2)C1=O (centres undefined)	.	.	-	.	.	.	.	.
COc1ccc(C(=O)C(=O)N2CCN(S(=O)(=O)c3cccc4c(N(C)C)cccc34)CC2)cc1OC	.	.	-	.	.	.	.	.
COc1ccc(NC(=O)N(C)[C@H]2C[C@H]3c4[nH]c5c(-c6ccccc6)cccc5c4CCN3C(=O)[C@H]2[C@H](C)O)cc1	.	.	-	.	.	.	.	.
O=C(O)c1ccc(CSc2nnc(COc3ccc(Cl)cc3Cl)o2)cc1	48	-	-	-	-	60	-	35

High-throughput results (PubChem)
